Measurements from ChEMBL document CHEMBL5620402, “Development of submicromolar 17β-HSD10 inhibitors and their in vitro and in vivo evaluation” (Eur J Med Chem, 2023).

Experiments:
[1] = PBS buffer - Octanol distribution coefficient, logD of the compound at pH 7.4 by UHPLC-DAD-MS analysis; type: physicochemical
In short: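 Compound (0.25 mg) was put into 500 μL of a 1:1 water–octanol (logP) or PBS pH 7.4–octanol (logD) mixture. Samples were shaken 30 min and centrifuged 10 min at 10,000 rcf. Each phase was quantified by UHPLC-DAD-MS against calibration lines.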

[2] = Dissociation constant, pKa of compound using buffers of given pH (range from 3.0 to 11.5) by UV-VIS spectrophotometry; type: physicochemical
In short: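 Compound (10 μL of 1 mg/mL) was put into 490 μL of buffers spanning pH 3.0–11.5 in 0.5-unit steps. UV spectra were scanned at 200–400 nm and 20 °C. pKa was fitted from the sigmoidal absorbance of the dissociated form versus pH.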

[3] = Aqueous solubility, logS of the compound at pH 7.4 phosphate buffer by nephelometry assay; type: physicochemical
In short: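 Nephelometry of compound suspensions in phosphate buffer pH 7.4. Stock was 160 μg/mL, sonicated and auto-diluted over 0–160 μg/mL, with higher stocks (640 μg/mL, 2.54 mg/mL) used if needed. Wells were shaken 30 s and laser-scanned. Solubility was derived by segmental linear regression.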

[4] = target: T1, 3-hydroxyacyl-CoA dehydrogenase type-2 (Homo sapiens) (UniProt Q99714); assay: Inhibition of recombinant 17beta-HSD10 (unknown origin) expressed in Escherichia coli BL21 (DE3) assessed as residual activity at 10 uM using acetoacetyl-CoA as substrate by SAAC method relative to control
T1 sequence (whole entry): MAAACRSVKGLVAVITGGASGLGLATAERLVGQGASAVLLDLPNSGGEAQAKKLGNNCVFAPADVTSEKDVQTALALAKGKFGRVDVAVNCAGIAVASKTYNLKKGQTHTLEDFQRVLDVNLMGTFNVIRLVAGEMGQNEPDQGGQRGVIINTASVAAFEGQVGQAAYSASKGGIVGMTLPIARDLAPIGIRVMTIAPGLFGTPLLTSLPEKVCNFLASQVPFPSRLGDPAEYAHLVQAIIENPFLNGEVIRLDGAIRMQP
In short: (§1)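 Recombinant 17β-HSD10 from E. coli BL21(DE3), 0.15 μg, was mixed with 320 μmol/L NADH in Tris-HCl pH 7.4 assay buffer. It was preincubated 5 min at 37 °C with 1 or 10 μM inhibitor or vehicle, then 320 μmol/L acetoacetyl-CoA was added. A340 was followed for 5 min. Residual activity is % of control, triplicate mean ± SD, with t-test versus control.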

[5] = Partition coefficient between Water and Octanol, logP of the compound by UHPLC-DAD-MS analysis; conditions: pH 7.4
[6] = target: T2, 3-hydroxyacyl-CoA dehydrogenase type-2 (Homo sapiens, UniProt Q99714); assay: Inhibition of human recombinant 17beta-HSD10 expressed in bacterial expression system assessed as decrease in NADH using acetoacetyl-CoA as substrate
T2 sequence (Q99714 whole entry): T1 sequence (whole entry)
In short: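 Recombinant 17β-HSD10 from E. coli BL21(DE3), 0.15 μg, was mixed with 320 μmol/L NADH in 10 mM Tris-HCl pH 7.4 buffer (150 mM NaCl, 1 mM DTT, 0.001% Tween 20, 0.01% BSA). It was preincubated 5 min at 37 °C with inhibitor, then 320 μmol/L acetoacetyl-CoA was added. A340 was followed for 5 min. IC50 came from non-linear regression of ≥3 independent runs in triplicate; Ki was calculated from IC50 per Cer et al.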

[7] = target: T1, 3-hydroxyacyl-CoA dehydrogenase type-2 (Homo sapiens); assay: Inhibition of recombinant 17beta-HSD10 (unknown origin) expressed in Escherichia coli BL21 (DE3) assessed as residual activity at 1 uM using acetoacetyl-CoA as substrate by SAAC method relative to control; in short: as §1

SMILES	logD [1]	pKa [2]	logS0 [3]	Activity [4]	logP [5]	IC50 [6]	Activity [7]
Oc1ccc(CNCc2nc3ccccc3o2)cc1Cl	3.19	8.74	-3.38	67.6%	3.14		
COc1ccc2nc(NC(=O)Nc3ccc(O)c(Br)c3)sc2c1						1300 nM	
Oc1ccc(/N=C/c2nc3ccccc3s2)cc1Cl	2.73	9.14	-4.68	68.7%	2.94		
CN(C)c1ccc2nc(NC(=O)Nc3ccc(O)c(Cl)c3)sc2c1	4.08	4.61	-4.08	27%	4.09		62.7%
Oc1ccc(NCc2nc3ccccc3s2)cc1Cl	3.88	9.07	-4.69	72.1%	3.77		
CN(C)C(=O)c1ccc2nc(NC(=O)Nc3ccc(O)c(Cl)c3)sc2c1	2.95	9.51	-4.81	31%	2.94		70%
Oc1ccc(CNCc2cc3ccccc3[nH]2)cc1Cl	2.73	7.6	-3.39	73.8%	2.84		
COc1ccc2nc(NC(=O)Nc3ccc(O)c([N+](=O)[O-])c3)sc2c1	3.44	10.4	-4.78	79.4%	3.47		
COc1ccc2nc(NCc3ccc(O)c(Cl)c3)sc2c1	4.17	8.4	-4.73	33.2%	4.19		74.4%
CS(=O)(=O)c1ccc2nc(NC(=O)Nc3ccc(O)c(Cl)c3)sc2c1						900 nM	
CCOC(=O)c1ccc2nc(NC(=O)Nc3ccc(O)c(Cl)c3)sc2c1	4.64	9.26	-4.81	58.6%	4.58		
COc1ccc2nc(/N=C/c3ccc(O)c(Cl)c3)sc2c1	3.95	11.6	-4.73	76.6%	3.79		
Oc1ccc(CNCc2nc3ccccc3s2)cc1Cl	4.04	8.79	-3.99	54.1%	4.03		
